Experimental data taken from ChEMBL document CHEMBL3352721, “Identification, optimization, and pharmacology of acylurea GHS-R1a inverse agonists” (J Med Chem, 2014).
In brackets after ≈: the same amount, converted by molar mass.

Tests used:
[1] = Lipophilicity, logD of the compound; type: physicochemical; conditions: octanol/water
[2] = Aqueous solubility at pH 7.4 under thermodynamic conditions; type: physicochemical; conditions: buffer, read-out: Therm_solubility
Method in brief: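 Thermodynamic solubility measured from solid samples in aqueous medium at pH 7.4.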

[3] = biological target: Growth hormone secretagogue receptor type 1 (Homo sapiens, UniProt Q92847); assay: Displacement of [125I]human ghrelin from human GHS-R1a expressed in HEK cell membranes after 60 mins by gamma counting method; set-up: species or system HEK293
Growth hormone secretagogue receptor type 1, sequence (Q92847 whole entry): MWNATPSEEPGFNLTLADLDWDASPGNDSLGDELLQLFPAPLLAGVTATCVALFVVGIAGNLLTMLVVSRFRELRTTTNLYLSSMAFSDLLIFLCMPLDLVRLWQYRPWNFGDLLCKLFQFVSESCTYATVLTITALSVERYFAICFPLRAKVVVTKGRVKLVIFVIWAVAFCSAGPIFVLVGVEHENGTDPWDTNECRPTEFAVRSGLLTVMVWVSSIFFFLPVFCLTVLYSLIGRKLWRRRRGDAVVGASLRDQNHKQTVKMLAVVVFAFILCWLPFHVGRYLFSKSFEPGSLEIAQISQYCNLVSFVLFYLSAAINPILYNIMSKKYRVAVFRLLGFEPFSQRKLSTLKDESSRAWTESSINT

[4] = Cmax in Han-Wistar rat at 2 mg/kg, po by LC-MS/MS method; type: ADME, organism-based; set-up: dose 2 mg/kg, route oral; conditions: in vivo
Method in brief: (§1)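 Oral gavage in male HW rats, beagle dogs or CD-1 mice, vehicle Pluronic F127 in water. EDTA plasma was collected over 24 h and quantified by LC/MS/MS after acetonitrile precipitation. Cmax and bioavailability were obtained by non-compartmental analysis against IV data.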

MDR1 [5] = assay: Efflux ratio in MDCK cells expressing MDR1 at 10 uM; type: ADME, cell-based, Canis lupus familiaris; conditions: dog
Method in brief: (§2)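 MDCK-MDR1 monolayers incubated with compound at 10 µM; permeability measured in both A→B and B→A directions, giving Papp A-B (x10^6 cm/s) and the efflux ratio.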

[6] = Ratio of drug level in homogenized brain to plasma in Han-Wistar rat measured 1 hr after iv bolus then iv infusion by LC-MS/MS method; type: ADME, organism-based; conditions: read-out: BPR
Method in brief: (§3)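 Brain:plasma ratio in homogenized brain 1 h after IV bolus followed by IV infusion. The free ratio used free fractions measured in plasma and brain (brain slice method or brain homogenate).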

MDR1 [7] = assay: Apparent permeability in MDCK cells expressing MDR1 at 10 uM assessed as apical to basolateral side transport; type: ADME, cell-based, Canis lupus familiaris; conditions: dog; method in brief: as §2
[8] = Ratio of free drug level in homogenized brain to plasma in Han-Wistar rat measured 1 hr after iv bolus then iv infusion by LC-MS/MS method; type: ADME, organism-based; conditions: read-out: BPR; method in brief: as §3
[9] = Cmax in CD1 mouse at 2 mg/kg, po by LC-MS/MS method; type: ADME, organism-based; set-up: dose 2 mg/kg, route oral; conditions: in vivo; method in brief: as §1

logD [1] | solubility thermodynamic [2] [µM] | IC50 [3] [nM] | Cmax [4] [nM] | efflux ratio at 10 µM (MDR1 [5]) | Kp at 1 h [6] | Papp A→B at 10 µM (MDR1 [7]) [×10⁻⁶ cm/s] | Kp uu at 1 h [8] | Cmax [9] [nM] | Compound
2.7 | 64 (≈ 31.6 µg/mL) | – | – | – | – | – | – | – | O=C(NC(=O)c1ccccc1Cl)Nc1nc2ccc(S(=O)(=O)CCN3CCCC3)cc2s1
1.5 | 240 (≈ 125 µg/mL) | – | – | – | – | – | – | – | CN1CCN(CCS(=O)(=O)c2ccc3nc(NC(=O)NC(=O)c4ccccc4Cl)sc3c2)CC1
2.8 | 3 (≈ 1.23 µg/mL) | 4700 | – | – | – | – | – | – | CS(=O)(=O)c1ccc2sc(NC(=O)NC(=O)c3ccccc3Cl)nc2c1
1.8 | – | 2.9 | 9400 | 5.5 | < 0.01 | 3.3 | – | – | CCN(CC)CCCS(=O)(=O)c1ccc2nc(NC(=O)NC(=O)c3cc(N4CCOCC4)ccc3Cl)sc2c1
2.6 | – | 0.48 | 220 | 0.86 | – | 3.5 | – | – | Cc1ccn(-c2ccc(C(=O)NC(=O)Nc3nc4ccc(S(=O)(=O)CCCN5CCN(C)CC5)cc4s3)c(Cl)c2)n1
2.8 | – | – | – | – | – | – | – | – | CS(=O)(=O)c1ccc2nc(NC(=O)NC(=O)c3cc(-n4cccc4)ccc3Cl)sc2c1
1.7 | 280 (≈ 143 µg/mL) | 13 | – | 2.7 | – | 5.4 | – | – | CCN(CC)CCCS(=O)(=O)c1ccc2nc(NC(=O)NC(=O)c3ccccc3Cl)sc2c1
1 | 340 (≈ 187 µg/mL) | 4.2 | – | 41 | – | 0.7 | – | – | CN1CCCN(CCCS(=O)(=O)c2ccc3nc(NC(=O)NC(=O)c4ccccc4Cl)sc3c2)CC1
> 3.9 | < 0.71 | 210 | – | – | – | – | – | – | COc1ccc2nc(NC(=O)NC(=O)c3c(Cl)cccc3Cl)sc2c1
2.4 | – | 0.31 | 4200 | 5 | 0.052 | 2.8 | 0.52 | – | CCOc1ccc(Cl)c(C(=O)NC(=O)Nc2nc3ccc(S(=O)(=O)CCCN4CCN(C)CC4)cc3s2)c1
2.9 | – | 0.078 | 1500 | 13 | 0.036 | 1.7 | 0.04 | – | CCc1ccc(Cl)c(C(=O)NC(=O)Nc2nc3ccc(S(=O)(=O)CCCN4CCN(C)CC4)cc3s2)c1
2.2 | 69 (≈ 34 µg/mL) | 65 | – | 0.9 | – | 17 | – | – | CN1CCC(S(=O)(=O)c2ccc3nc(NC(=O)NC(=O)c4ccccc4Cl)sc3c2)CC1
2.6 | – | 0.15 | 580 | 38 | – | 0.37 | – | – | CN1CCN(CCCS(=O)(=O)c2ccc3nc(NC(=O)NC(=O)c4cc(-n5cccc5)ccc4Cl)sc3c2)CC1
2.9 | – | 0.43 | 3600 | 42 | – | 0.1 | – | – | CCN(CC)CCCS(=O)(=O)c1ccc2nc(NC(=O)NC(=O)c3cc(-n4cccc4)ccc3Cl)sc2c1
3.1 | – | 0.29 | 640 | 0.55 | < 0.03 | 4.5 | – | – | CN1CCN(CCCS(=O)(=O)c2ccc3nc(NC(=O)NC(=O)c4cc(N5CCCC5)ccc4Cl)sc3c2)CC1
2.3 | 71 (≈ 34.2 µg/mL) | – | – | – | – | – | – | – | CC(C)NCCS(=O)(=O)c1ccc2nc(NC(=O)NC(=O)c3ccccc3Cl)sc2c1
2.8 | – | 0.24 | – | – | – | – | – | – | CN1CCN(CCCS(=O)(=O)c2ccc3nc(NC(=O)NC(=O)c4cc(N5CCCC5)c(C#N)cc4Cl)sc3c2)CC1

logD [1] | solubility thermodynamic [2] [µM] | IC50 [3] [nM] | Cmax [4] [nM] | efflux ratio at 10 µM (MDR1 [5]) | Kp at 1 h [6] | Papp A→B at 10 µM (MDR1 [7]) [×10⁻⁶ cm/s] | Kp uu at 1 h [8] | Cmax [9] [nM] | Compound
1.1 | 72 (≈ 28.4 µg/mL) | > 10000 | – | – | – | – | – | – | CS(=O)(=O)c1ccc2nc(NC(=O)NC(=O)c3ccccc3Cl)oc2c1
2.5 | – | 15 | – | 2.5 | – | 3.9 | – | 1500 | CN1CCC(S(=O)(=O)c2ccc3nc(NC(=O)NC(=O)c4cc(-n5cccn5)ccc4Cl)sc3c2)CC1
2.2 | – | – | – | 46 | – | 0.86 | – | – | COc1cc(Cl)c(C(=O)NC(=O)Nc2nc3ccc(S(=O)(=O)CCCN4CCN(C)CC4)cc3s2)cc1-n1cccn1
2.8 | – | 0.57 | 300 | 0.71 | 0.049 | 3.9 | 0.04 | – | CN1CCN(CCCS(=O)(=O)c2ccc3nc(NC(=O)NC(=O)c4cc5c(ccn5C)cc4Cl)sc3c2)CC1
2.6 | – | 0.53 | 410 | 14 | – | 0.68 | – | – | Cc1ccn(-c2ccc(Cl)c(C(=O)NC(=O)Nc3nc4ccc(S(=O)(=O)CCCN5CCN(C)CC5)cc4s3)c2)n1
2 | – | 0.67 | 1200 | 7.6 | < 0.03 | 2.9 | – | – | CN1CCN(CCCS(=O)(=O)c2ccc3nc(NC(=O)NC(=O)c4cc(-n5cccn5)ccc4Cl)sc3c2)CC1
1.6 | – | – | 12 | 25 | – | 0.91 | – | – | CN1CCN(CCCS(=O)(=O)c2ccc3nc(NC(=O)NC(=O)c4cccc(-n5cccn5)c4Cl)sc3c2)CC1
2.5 | – | 1.3 | 78 | 76 | – | 0.44 | – | – | Cc1cc(C)n(-c2ccc(Cl)c(C(=O)NC(=O)Nc3nc4ccc(S(=O)(=O)CCCN5CCN(C)CC5)cc4s3)c2)n1
3.1 | – | 0.92 | – | 0.05 | – | 11 | – | 5800 | CN1CCC(S(=O)(=O)c2ccc3nc(NC(=O)NC(=O)c4cc(N5CCCC5)ccc4Cl)sc3c2)CC1
> 4 | 0.78 (≈ 0.282 µg/mL) | 76 | – | – | – | – | – | – | COc1ccc2nc(NC(=O)NC(=O)c3ccccc3Cl)sc2c1
1.3 | 87 (≈ 44.5 µg/mL) | 8.6 | – | – | – | – | – | – | COCCNCCCS(=O)(=O)c1ccc2nc(NC(=O)NC(=O)c3ccccc3Cl)sc2c1
2.3 | – | – | 30 | 55 | – | 0.4 | – | – | CN1CCN(CCCS(=O)(=O)c2ccc3nc(NC(=O)NC(=O)c4cc(-n5cccn5)c(Cl)cc4Cl)sc3c2)CC1
2.5 | – | 0.69 | 1000 | 19 | – | 0.52 | – | – | CN1CCN(CCCS(=O)(=O)c2ccc3nc(NC(=O)NC(=O)c4cc(-c5ccccn5)ccc4Cl)sc3c2)CC1
2.1 | – | 3.9 | 1600 | 12 | – | 0.71 | – | – | CCN(CC)CCCS(=O)(=O)c1ccc2nc(NC(=O)NC(=O)c3cc(-n4cccn4)ccc3Cl)sc2c1
2.3 | – | 5.1 | 1400 | 3.3 | < 0.03 | 3.3 | – | – | C#Cc1ccc(Cl)c(C(=O)NC(=O)Nc2nc3ccc(S(=O)(=O)CCCN4CCN(C)CC4)cc3s2)c1
1.7 | 240 (≈ 115 µg/mL) | – | – | 1.4 | – | 13 | – | – | CN(C)CCCS(=O)(=O)c1ccc2nc(NC(=O)NC(=O)c3ccccc3Cl)sc2c1
2.5 | < 0.47 | 120 | – | – | – | – | – | – | CS(=O)(=O)c1ccc2nc(NC(=O)NC(=O)c3ccccc3Cl)sc2c1
